{
  "source": "ChEMBL document CHEMBL4825680",
  "about": "“Structure-based discovery of potent and selective small-molecule inhibitors targeting signal transducer and activator of transcription 3 (STAT3)” (Eur J Med Chem, 2021)",
  "key": {"MDA231-LM2-4175 [1]": {"tested_on": "MDA231-LM2-4175", "assay": "Antitumor activity against human MDA231-LM2-4175 cells xenografted in mouse assessed as reduction in pY705-STAT3 expression at 5 to 15 mg/kg, iv administered once daily for 20 days by Western blotting analysis", "format": "functional, organism-based", "conditions": "dose 5-15 mg/kg, time 20.0 day"}, "MDA231-LM2-4175 [2]": {"tested_on": "MDA231-LM2-4175", "assay": "Antitumor activity against iv dosed human MDA231-LM2-4175 cells xenografted in mouse assessed as tumor growth inhibition administered once daily for 20 days", "format": "functional, organism-based", "conditions": "dose 5-15 mg/kg, time 20.0 day"}, "[3]": {"assay": "Cmax in Sprague-Dawley rat at 10 mg/kg, po measured up to 24 hrs by LC-MS/MS analysis", "format": "ADME, organism-based", "design": "route oral, dose 10 mg/kg, time <=24", "conditions": "in vivo", "outline": "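Male SD rats given a single oral dose of 10 mg/kg in DMSO/0.5% HPMC (5/95, v/v). Blood was drawn at 0.25, 0.5, 1, 2, 4, 8 and 24 h, and plasma was analysed by LC-MS/MS on a BEH phenyl column with a formic acid water/acetonitrile mobile phase.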"}, "HCC70 [4]": {"tested_on": "HCC70", "assay": "Effect on total STAT5 level in human HCC70 cells at 0.3 to 3 uM after 3 hrs by Western blotting analysis", "format": "functional, cell-based", "conditions": "dose 0.3-3 µM", "outline": "(§1)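 Breast cancer cells were treated with vehicle (0.1% DMSO) or compound, then lysed in RIPA with PMSF and phosphatase inhibitors. 20–50 μg protein was run on 8 or 12% SDS-PAGE, blotted to PVDF, blocked in 5% BSA, probed with primary antibodies overnight at 4 °C, then HRP secondaries, with ECL detection.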"}, "MDA-MB-468 [5]": {"tested_on": "MDA-MB-468", "assay": "Induction of apoptosis in human MDA-MB-468 cells assessed as increase in PARP cleavage at 1 uM after 48 hrs by Western blot analysis", "format": "functional, cell-based", "outline": "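Cells were treated with vehicle (0.1% DMSO) or compound, then analysed by western blot of RIPA lysates (20–50 μg protein, SDS-PAGE, PVDF) for PARP and cleaved caspase-7, with β-actin as loading control. Three independent experiments.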"}, "MDA-MB-231 [6]": {"tested_on": "MDA-MB-231", "assay": "Effect on total STAT1 level in human MDA-MB-231 cells at 0.3 to 3 uM after 3 hrs by Western blotting analysis", "format": "functional, cell-based", "conditions": "dose 0.3-3 µM", "outline": "as §1"}, "[7]": {"biological_target": "T1, Signal transducer and activator of transcription 3 (Homo sapiens, UniProt P40763)", "T1 sequence (P40763 whole entry)": "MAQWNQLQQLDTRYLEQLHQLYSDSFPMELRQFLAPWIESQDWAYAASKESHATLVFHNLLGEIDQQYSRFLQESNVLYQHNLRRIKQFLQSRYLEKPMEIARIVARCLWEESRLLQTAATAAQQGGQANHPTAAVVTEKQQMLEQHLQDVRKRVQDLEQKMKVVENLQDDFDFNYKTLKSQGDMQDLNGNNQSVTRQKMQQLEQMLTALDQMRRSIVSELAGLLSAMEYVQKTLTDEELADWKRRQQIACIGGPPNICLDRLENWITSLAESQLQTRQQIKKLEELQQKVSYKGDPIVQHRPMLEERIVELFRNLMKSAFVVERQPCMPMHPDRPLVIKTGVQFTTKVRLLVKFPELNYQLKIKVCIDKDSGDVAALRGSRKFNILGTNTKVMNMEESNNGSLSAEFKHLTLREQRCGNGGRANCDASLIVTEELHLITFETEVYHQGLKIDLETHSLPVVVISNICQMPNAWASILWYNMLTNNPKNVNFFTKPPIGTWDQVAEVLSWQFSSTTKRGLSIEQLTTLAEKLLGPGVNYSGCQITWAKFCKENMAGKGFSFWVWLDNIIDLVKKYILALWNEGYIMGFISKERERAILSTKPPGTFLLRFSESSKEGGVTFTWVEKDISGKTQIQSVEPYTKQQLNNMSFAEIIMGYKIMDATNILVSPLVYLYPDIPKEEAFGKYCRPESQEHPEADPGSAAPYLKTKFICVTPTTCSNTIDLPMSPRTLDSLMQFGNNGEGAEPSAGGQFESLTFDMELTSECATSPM", "assay": "Inhibition of STAT3 in human MDA-MB-468 cells assessed as downregulation of c-Myc expression at 0.3 to 3 uM after 24 hrs by western blot analysis", "format": "cell-based", "conditions": "dose 0.3-3 µM", "outline": "(§2)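 TNBC cells given vehicle (0.1% DMSO) or graded compound levels for 24 h, lysed in RIPA with PMSF and phosphatase inhibitors. BCA-quantified lysate (20–50 µg) run on SDS-PAGE, transferred to PVDF, blocked in 5% BSA. Probed overnight at 4 °C for Bcl-xL, Mcl-1 and c-Myc, with β-actin. HRP secondary, ECL detection. Three independent experiments.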"}, "MDA231-LM2-4175 [8]": {"tested_on": "MDA231-LM2-4175", "assay": "Antitumor activity against human MDA231-LM2-4175 cells xenografted in mouse assessed as reduction in Ki67 expression at 5 to 15 mg/kg, iv administered once daily for 20 days by immunohistochemical analysis", "format": "functional, organism-based", "conditions": "dose 5-15 mg/kg, time 20.0 day"}, "[9]": {"biological_target": "T1, Signal transducer and activator of transcription 3", "assay": "Inhibition of STAT3 in human HCC70 cells assessed as downregulation of Mcl-1 expression at 0.3 to 3 uM after 24 hrs by western blot analysis", "format": "cell-based", "conditions": "dose 0.3-3 µM", "outline": "as §2"}, "[10]": {"biological_target": "T1, Signal transducer and activator of transcription 3", "assay": "Inhibition of STAT3 in human MDA-MB-231 cells assessed as downregulation of Mcl-1 expression at 0.3 to 3 uM after 24 hrs by western blot analysis", "format": "cell-based", "conditions": "dose 0.3-3 µM", "outline": "as §2"}, "HCC70 [11]": {"tested_on": "HCC70", "assay": "Inhibition of cell invasion in human HCC70 cells incubated for 12 hrs by crystal violet staining based transwell assay", "format": "functional", "conditions": "dose 1-3 µM", "outline": "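Cells seeded at 1.5×10^4–3×10^4 per well in the upper chamber of 8.0 µm pore Transwell inserts and treated with graded compound for 12 h. Non-invading cells removed with cotton. Invaded cells fixed in 4% paraformaldehyde, stained with crystal violet, photographed and counted. Triplicate.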"}, "MDA-MB-468 [12]": {"tested_on": "MDA-MB-468", "assay": "Inhibition of cell migration in human MDA-MB-468 cells incubated for 12 to 96 hrs by wound healing assay", "format": "functional, cell-based", "conditions": "dose 0.3-3 µM, time 12-96 hrs", "outline": "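Cells grown to 100% confluence, then scratched with a pipette tip. Treated with 0–3 μM until vehicle-treated cells had migrated into the scratch. Images taken by microscope after about 12–96 h. Triplicate experiments.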"}, "MDA-MB-468 [13]": {"tested_on": "MDA-MB-468", "assay": "Induction of apoptosis in human MDA-MB-468 cells assessed as viable cells at 3 uM after 48 hrs by Annexin-V-FITC/propidium iodide staining based flow cytometric analysis (reference value: 95.5%)", "format": "functional", "conditions": "read-out: Activity"}, "MDA-MB-231 [14]": {"tested_on": "MDA-MB-231", "assay": "Inhibition of colony formation in human MDA-MB-231 cells at 0.3 uM after 10 to 15 days by crystal violet staining based assay", "format": "functional, cell-based", "conditions": "time 10-15 day", "outline": "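Cells seeded at 0.5×10^3–1×10^3 per well; compound added the next day. Medium and compound renewed every 2–3 days. After about 10–15 days, colonies fixed with 4% paraformaldehyde, stained with crystal violet, scanned and quantified by image analysis. Triplicate.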"}, "[15]": {"assay": "Toxicity in NOD/SCID mouse xenografted with patient-derived breast cancer cells assessed as loss of appetite at 5 to 15 mg/kg, iv administered once daily for 20 days", "format": "organism-based", "conditions": "in vivo, 480 h, dose 5-15 mg/kg, time 20 day"}, "[16]": {"biological_target": "T1, Signal transducer and activator of transcription 3", "assay": "Inhibition of STAT3 in human HCC70 cells assessed as downregulation of c-Myc expression at 0.3 to 3 uM after 24 hrs by western blot analysis", "format": "cell-based", "conditions": "dose 0.3-3 µM", "outline": "as §2"}, "[17]": {"biological_target": "T1, Signal transducer and activator of transcription 3", "assay": "Inhibition of STAT3 in human MDA231-LM2-4175 cells assessed as downregulation of c-Myc expression at 0.3 to 3 uM after 24 hrs by western blot analysis", "format": "cell-based", "conditions": "dose 0.3-3 µM", "outline": "as §2"}, "[18]": {"biological_target": "T1, Signal transducer and activator of transcription 3", "assay": "Inhibition of STAT3 in human HCC70 cells assessed as downregulation of Bcl-xL expression at 0.3 to 3 uM after 24 hrs by western blot analysis", "format": "cell-based", "conditions": "dose 0.3-3 µM", "outline": "as §2"}},
  "note": "Activity calls are given as the source filed them. The rule behind the calls is not given here.",
  "data": [
    {"smiles": "O=C(Cc1c(-c2ccccc2)nc2ccccn12)Nc1ccc2c(c1)S(=O)(=O)C=C2", "values": [
      {"measurement": "Activity", "setting": "MDA231-LM2-4175 [1]", "value": "Active"},
      {"measurement": "Activity", "setting": "MDA231-LM2-4175 [2]", "value": "Dose-Dependent Effect"},
      {"measurement": "Cmax", "setting": "[3]", "value": 23.8, "unit": "ng/mL"},
      {"measurement": "Activity", "setting": "HCC70 [4]", "value": "inactive"},
      {"measurement": "Activity", "setting": "MDA-MB-468 [5]", "value": "Active"},
      {"measurement": "Activity", "setting": "MDA-MB-231 [6]", "value": "inactive"},
      {"measurement": "inhibition", "setting": "[7]", "value": "Active"},
      {"measurement": "Activity", "setting": "MDA231-LM2-4175 [8]", "value": "inactive"},
      {"measurement": "inhibition", "setting": "[9]", "value": "Active"},
      {"measurement": "inhibition", "setting": "[10]", "value": "Active"},
      {"measurement": "inhibition", "setting": "HCC70 [11]", "value": "Dose-Dependent Effect"},
      {"measurement": "inhibition", "setting": "MDA-MB-468 [12]", "value": "Dose-Dependent Effect"},
      {"measurement": "viability at 3 µM", "setting": "MDA-MB-468 [13]", "value": 38.6, "unit": "%"},
      {"measurement": "inhibition", "setting": "MDA-MB-231 [14]", "value": "Active"},
      {"measurement": "Activity", "setting": "[15]", "value": "Non-Toxic"},
      {"measurement": "inhibition", "setting": "[16]", "value": "Active"},
      {"measurement": "inhibition", "setting": "[17]", "value": "Active"},
      {"measurement": "inhibition", "setting": "[18]", "value": "Active"}
    ]}
  ]
}
